Activity calls are given as the source filed them. No cut-off for these calls is given here.
Key:
[1] = test system: Mus musculus; assay: Protection against cerulein-induced acute pancreatitis in C57BL/6J mouse assessed as reduction in edema at 30 mg/kg administered twice per day for 5 days followed by cerulein addition and measured 24 hrs post-last dose by H and E staining based histological analysis; assay type: functional, organism-based; details: time 6.0 day
Summary of the method: (§1)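 H&E-stained pancreas sections are scored for edema and inflammation. Groups are control, cerulein and cerulein plus inhibitor, in both the pre-induction and post-induction cerulein acute pancreatitis models in mice.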

[2] = test system: Mus musculus; assay: Protection against cerulein-induced acute pancreatitis in C57BL/6J mouse assessed as reduction in ATF3 mRNA level at 30 mg/kg administered 24 hrs post-cerulein addition and measured after 24 hrs by Trisure-reagent based RT-PCR analysis; assay type: functional, organism-based
Summary of the method: (§2)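 Post-induction (treatment) protocol in C57BL/6J mice. Acute pancreatitis is induced by several cerulein administrations, followed by ip sEH inhibitor at 3 or 30 mg/kg. Pancreatic mRNA of TNF-α, IL-1β, MCP-1 and ATF3 is quantified against control and cerulein-only groups. Mean ± SEM, n = 5 per group.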

[3] = test system: Mus musculus; assay: Protection against cerulein-induced acute pancreatitis in C57BL/6J mouse assessed as reduction in ATF3 mRNA level at 30 mg/kg administered twice per day for 5 days followed by cerulein addition and measured 24 hrs post-last dose by Trisure-reagent based RT-PCR analysis; assay type: functional, organism-based; details: time 6.0 day
Summary of the method: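 Pre-induction (prevention) protocol in C57BL/6J mice. Inhibitor is given ip at 30 mg/kg before cerulein induction of acute pancreatitis. Pancreatic mRNA of TNF-α, IL-1β, MCP-1 and ATF3 is compared with control and cerulein-only mice. Mean ± SEM, n = 5 per group.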

[4] = AUClast in CD-1 mouse at 1 mg/kg, ip measured up to 24 hrs by LC-MS analysis; assay type: ADME, organism-based; parameters: route intraperitoneal, dose 1 mg/kg, time <=24; details: in vivo
Summary of the method: (§3)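 Single dose, 1 mg/kg, given to mice intravenously or intraperitoneally. Parameters are taken from the plasma concentration–time profile: T1/2, Tmax, Cmax, C0 (iv only), AUClast, AUCINF_obs, Vz and Cl. Bioavailability is derived from ip versus iv exposure.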

[5] = Apparent volume of distribution in CD-1 mouse at 1 mg/kg, iv measured up to 24 hrs by LC-MS analysis; assay type: ADME, organism-based; details: in vivo; summary of the method: as §3
[6] = test system: Mus musculus; assay: Protection against cerulein-induced acute pancreatitis in C57BL/6J mouse assessed as reduction in MCP1 mRNA level at 30 mg/kg administered 24 hrs post-cerulein addition and measured after 24 hrs by Trisure-reagent based RT-PCR analysis; assay type: functional, organism-based; summary of the method: as §2
[7] = test system: Mus musculus; assay: Protection against cerulein-induced acute pancreatitis in C57BL/6J mouse assessed as reduction in ATF3 mRNA level at 3 mg/kg administered 24 hrs post-cerulein addition and measured after 24 hrs by Trisure-reagent based RT-PCR analysis; assay type: functional, organism-based; summary of the method: as §2
[8] = Acute toxicity in CD-1 mouse assessed as effect on behavior at 5 to 80 mg/kg, ip administered daily for 5 days; assay type: organism-based; details: in vivo, 120 h, dose 5-80 mg/kg, time 5 day
Summary of the method: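 Mice received the compound intraperitoneally once a day for five consecutive days at 5, 10, 20 and 80 mg/kg. Acute toxicity was judged from body weight during treatment, apparent behaviour problems and the presence of petechiae.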

[9] = test system: Mus musculus; assay: Protection against cerulein-induced acute pancreatitis in C57BL/6J mouse assessed as reduction in IL1-beta mRNA level at 3 mg/kg administered 24 hrs post-cerulein addition and measured after 24 hrs by Trisure-reagent based RT-PCR analysis; assay type: functional, organism-based; summary of the method: as §2
[10] = Tmax in CD-1 mouse at 1 mg/kg, iv measured up to 24 hrs by LC-MS analysis; assay type: ADME, organism-based; details: in vivo; summary of the method: as §3
[11] = test system: Mus musculus; assay: Protection against cerulein-induced acute pancreatitis in C57BL/6J mouse assessed as reduction in TNF-alpha mRNA level at 3 mg/kg administered 24 hrs post-cerulein addition and measured after 24 hrs by Trisure-reagent based RT-PCR analysis; assay type: functional, organism-based; summary of the method: as §2
[12] = Cmax in CD-1 mouse at 1 mg/kg, iv measured up to 24 hrs by LC-MS analysis; assay type: ADME, organism-based; parameters: route intravenous, dose 1 mg/kg, time <=24; details: in vivo; summary of the method: as §3
[13] = Cmax in CD-1 mouse at 1 mg/kg, ip measured up to 24 hrs by LC-MS analysis; assay type: ADME, organism-based; parameters: route intraperitoneal, dose 1 mg/kg, time <=24; details: in vivo; summary of the method: as §3
[14] = test system: Mus musculus; assay: Protection against cerulein-induced acute pancreatitis in C57BL/6J mouse assessed as reduction in TNF-alpha mRNA level at 30 mg/kg administered 24 hrs post-cerulein addition and measured after 24 hrs by Trisure-reagent based RT-PCR analysis; assay type: functional, organism-based; summary of the method: as §2
[15] = test system: Mus musculus; assay: Protection against cerulein-induced acute pancreatitis in C57BL/6J mouse assessed as reduction in edema at 30 mg/kg administered 24 hrs post-cerulein addition and measured after 24 hrs by H and E staining based histological analysis; assay type: functional, organism-based; summary of the method: as §1
[16] = AUC (infinity) in CD-1 mouse at 1 mg/kg, iv measured up to 24 hrs by LC-MS analysis; assay type: ADME, organism-based; parameters: route intravenous, dose 1 mg/kg, time <=24; details: in vivo; summary of the method: as §3
[17] = species on record: Homo sapiens; assay: Selectivity ratio of inhibition of recombinant human CYP3A4 to IC50 for inhibition of recombinant human soluble epoxide hydrolase using 7-BFC as substrate
[18] = Selectivity ratio of inhibition of recombinant human CYP1A2 to IC50 for inhibition of recombinant mouse soluble epoxide hydrolase
[19] = Selectivity ratio of inhibition of recombinant human CYP3A4 to IC50 for inhibition of recombinant mouse soluble epoxide hydrolase using 7-BFC as substrate
[20] = species on record: Homo sapiens; assay: Selectivity ratio of inhibition of recombinant human CYP1A2 to IC50 for inhibition of recombinant human soluble epoxide hydrolase
[21] = Apparent permeability across basolateral to apical side in human Caco-2 cells at 10 uM measured after 2 hrs by LC-MS/MS analysis; details: caco-2, 2 h
[22] = Selectivity ratio of inhibition of recombinant human CYP2C19 to IC50 for inhibition of recombinant mouse soluble epoxide hydrolase
[23] = Apparent permeability across apical to basolateral side in human Caco-2 cells at 10 uM measured after 2 hrs by LC-MS/MS analysis; details: caco-2, 2 h
[24] = Selectivity ratio of inhibition of recombinant human CYP2D6 to IC50 for inhibition of recombinant mouse soluble epoxide hydrolase

SMILES: CC(C)S(=O)(=O)N1CCC(NC(=O)NC23CC4CC(CC(C4)O2)C3)CC1
- Activity [1]: Active
- Activity [2]: Active
- Activity [3]: Active
- AUClast [4]: 34.67 ng·h/mL
- Vz [5]: 67.73 L/kg
- Activity [6]: Active
- Activity [7]: inactive
- Activity [8]: Non-Toxic
- Activity [9]: inactive
- Tmax [10]: 9.6 min
- Activity [11]: inactive
- Cmax [12]: 108.33 ng/mL
- Cmax [13]: 117.33 ng/mL
- Activity [14]: Active
- Activity [15]: Active
- AUC [16]: 59.63 ng·h/mL

SMILES: CC(=O)N1CCC(NC(=O)NC23CC4CC(CC(C4)O2)C3)CC1
- Selectivity ratio [17]: > 100
- Selectivity ratio [18]: > 100
- Selectivity ratio [19]: > 100
- Selectivity ratio [20]: > 100
- Papp [21]: 9.45 ×10⁻⁶ cm/s
- Selectivity ratio [22]: > 100
- Papp [23]: 2.24 ×10⁻⁶ cm/s
- Selectivity ratio [24]: > 100

— ChEMBL document CHEMBL4725350, “2-Oxaadamant-1-yl Ureas as Soluble Epoxide Hydrolase Inhibitors: In Vivo Evaluation in a Murine Model of Acute Pancreatitis” (J Med Chem, 2020)
